Compound activity: PubChem, several laboratories
Compounds with a hit are over-represented: about 2.3% of the library has one in this group of screens.
GPR7 antag: human neuropeptides B/W receptor 1 antagonism; P48145; GPR7-expressing cells, fluorescence antagonist assay; inhibition, % at 4.4 µM; 1.1% of 290,000 active; in the data active means inhibition above about 16%, passing the limit was not always enough;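 further: cells stimulated with the agonist NPW; 0% = agonist with vehicle and 100% = vehicle without agonist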
EBNA-1 inhibitor: blocks EBNA-1 binding to DNA. EBNA-1 DNA binding, fluorescence polarization. inhibition, % at 14.8 µM. 0.34% of 300,000 active. AID 1950; in the data active means inhibition above about 28%
ZTA counter: ZTA (EBV) inhibition in EBNA-1 counter-screen | P03206 | ZTA-DNA binding, fluorescence polarization | inhibition, % at 11 µM | 0.15% of 320,000 active; in the data active means inhibition above about 33%
Target sequence (P03206 whole entry, looked up): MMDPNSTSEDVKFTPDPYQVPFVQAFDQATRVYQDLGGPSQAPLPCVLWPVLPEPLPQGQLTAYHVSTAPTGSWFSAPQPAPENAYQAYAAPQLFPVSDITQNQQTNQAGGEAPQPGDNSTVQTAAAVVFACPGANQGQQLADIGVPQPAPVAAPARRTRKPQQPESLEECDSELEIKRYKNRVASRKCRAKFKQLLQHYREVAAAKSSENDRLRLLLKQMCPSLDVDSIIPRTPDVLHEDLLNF
NS3 helicase inh: inhibitors of Hepatitis C virus NS3 helicase; NS3 helicase DNA unwinding, Cy5 molecular beacon fluorescence; inhibition, % at 10.9 µM; 0.56% of 290,000 active; AID 1800;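 active means inhibition above the mean of all tested compounds plus 3 SD, set per campaign, cut at about 35% in these data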;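 further: 0% = DMSO wells and 100% = thioflavine S control wells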
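System: HCV NS3 helicase fragment; control set: DMSO and thioflavine S; technique: Cy5 fluorescence at 0 and 60 min, beacon hairpin quenching; reagent: beacon DNA duplex substrate plus ATP; replicates: singlicate; schedule: 1 h reaction at 25 °C, ATP-initiated; medium: MOPS buffer pH 6.5 with MgCl2, DTT, Tween20, BSA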
EBV gp42 block: blocks Epstein-Barr virus glycoprotein 42 binding; Q1HVG2; Fluorescence polarization binding assay, mP read-out; inhibition, % (tested at 21.74 µM); 0.42% of 220,000 active; AID 1085; in the data active means inhibition above about 50%
Target sequence (Q1HVG2 whole entry, looked up): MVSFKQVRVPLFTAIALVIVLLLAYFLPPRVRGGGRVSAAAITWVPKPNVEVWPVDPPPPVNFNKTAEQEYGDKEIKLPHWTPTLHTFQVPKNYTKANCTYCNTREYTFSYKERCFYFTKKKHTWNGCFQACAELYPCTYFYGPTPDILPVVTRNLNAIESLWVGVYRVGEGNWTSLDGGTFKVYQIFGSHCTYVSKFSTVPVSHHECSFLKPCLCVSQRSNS
core dimer inh: HCV core protein dimerization inhibition | AID 1899 | TR-FRET GST/Flag-core106 dimerization, 1536-well | inhibition, % at 5 µM | 0.33% of 300,000 active;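 active means inhibition above the mean of all tested compounds plus 3 SD, set per screening campaign, cut at about 45% in these data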
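test system = GST/Flag-tagged HCV core106 proteins | probe or stimulus = Eu donor and XL665 acceptor anti-tag antibodies | times = compound-protein-antibody incubation 4 h at 22.5 °C | signal = TR-FRET, excitation 340 nm, emission 617 and 671 nm | measure = percent inhibition of core106 dimerization signal | controls = wells lacking GST-core106 and wells with excess unlabelled core106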
NS3 hel confirm: HCV NS3 helicase inhibition, confirmation assay; AID 1943; shares compounds with NS3 helicase inh; NS3 helicase DNA unwinding, Cy5 molecular beacon fluorescence; inhibition, % at 10.9 µM; 31% of 1,600 active;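 active means inhibition above the mean of all tested compounds plus 3 SD, cutoff set per campaign, cut at about 36% in these data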
DNA FID counter: counter-screen for HCV NS3 helicase inhibitors: DNA intercalator displacement; inhibition, % at 7.9 µM; 4% of 1,600 active; shares compounds with NS3 helicase inh; AID 1945; DNA fluorescent intercalator displacement, fluorescence; in the data active means inhibition above about 37%;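 further: 0% = vehicle and 100% = reference compound; higher means more displacement of ethidium bromide from the DNA hairpin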
FID counter DR: DNA intercalator displacement in dose response. shares compounds with NS3 helicase inh. fluorescent intercalator displacement from DNA, fluorescence. IC50, µM. 120 tested, under 10 active; call rule not given here
Starred values were filed as active, the others as inactive.

COc1ccc(/C(O)=C2/C(=O)C(=O)N(c3ccccn3)C2c2cccc(Cl)c2)cc1 (centres undefined) was read as GPR7 antag -8.8, EBNA-1 inhibitor 8.3, ZTA counter -1.2, NS3 helicase inh 44.5*, core dimer inh 13.8, NS3 hel confirm 44.0* and DNA FID counter -30.4.
For Cn1cccc1Cc1nnc(SCC(=O)NCC2CCCO2)n1CCc1ccccc1 (centres undefined) the results were GPR7 antag -10.8, EBNA-1 inhibitor 1.4, ZTA counter 10.3, NS3 helicase inh 5.1, EBV gp42 block -31.5 and core dimer inh 1.5.
`CCc1ccc(/C=C2\Oc3c(ccc(O)c3CN3CCN(CCO)CC3)C2=O)cc1` gave GPR7 antag -10.2, EBNA-1 inhibitor -4.7, ZTA counter -12.0, NS3 helicase inh 50.5*, EBV gp42 block -5.0, core dimer inh -5.2, NS3 hel confirm -13.5 and DNA FID counter 31.6.
`CC(C)(C)n1nc2c(c1NC(=O)c1ccccc1)CS(=O)(=O)C2` gave GPR7 antag 1.3, EBNA-1 inhibitor 6.1, ZTA counter 0.8, NS3 helicase inh 4.0, EBV gp42 block -9.9 and core dimer inh -1.2.
`COc1ccc(Nc2cc(C(=O)NCCCN3CCN(C)CC3)c3ccccc3n2)c(OC)c1` gave GPR7 antag 2.6, EBNA-1 inhibitor 3.0, ZTA counter -7.0, NS3 helicase inh 63.5*, EBV gp42 block 0.9, core dimer inh -15.1, NS3 hel confirm 10.4 and DNA FID counter 66.4*.
Screening N#C/C(=C/c1ccc(F)cc1)S(=O)(=O)c1ccccc1 returned GPR7 antag 14.6, EBNA-1 inhibitor -4.4, ZTA counter -0.9, NS3 helicase inh 18.2, EBV gp42 block -12.2 and core dimer inh -7.4.
`CCOc1ccc(NC(=O)Nc2nc3ccc(S(C)(=O)=O)cc3s2)cc1` gave GPR7 antag -8.9 and NS3 helicase inh 1.4.
COc1ccc(CN2C(=O)N(c3ccccc3)C(=O)C2CC(=O)Nc2ccccc2)cc1OC (centres undefined) was read as GPR7 antag 6.6, EBNA-1 inhibitor 4.4, ZTA counter -5.7, NS3 helicase inh -17.2, EBV gp42 block -11.5 and core dimer inh -0.5.
For CN(C)/C=C1\C(=O)N(c2ccc([N+](=O)[O-])cc2)N=C1c1ccccc1 the results were GPR7 antag 8.6, EBNA-1 inhibitor 3.5, ZTA counter 5.6, NS3 helicase inh 40.0*, EBV gp42 block 0.4, core dimer inh 8.9, NS3 hel confirm 53.3* and DNA FID counter 9.7.
`CCN(CC)c1ccc(N=C2C(=O)Nc3ccccc32)cc1` gave GPR7 antag -11.1, EBNA-1 inhibitor active, ZTA counter active, NS3 helicase inh 44.7*, core dimer inh 0.4, NS3 hel confirm 19.0 and DNA FID counter 22.0.
COc1ccc(OCC(O)CNC(=O)c2sccc2Cl)cc1 (centres undefined) was read as GPR7 antag -12.7, EBNA-1 inhibitor 5.8, ZTA counter -7.2, NS3 helicase inh 44.5*, EBV gp42 block 10.8, core dimer inh -2.8, NS3 hel confirm -8.1 and DNA FID counter -0.1.
`Cc1cc(NC(=O)NN2CCOCC2)nn1-c1c(Cl)cc(Cl)cc1Cl` gave GPR7 antag -4.2, EBNA-1 inhibitor -12.7, ZTA counter 1.1, NS3 helicase inh 2.9, EBV gp42 block 1.7 and core dimer inh -0.6.
Screening O=C(CSc1nc2ccccc2n1Cc1ccccc1)N/N=C/c1ccccc1C(=O)O returned GPR7 antag -1.4, EBNA-1 inhibitor -1.0, ZTA counter 10.1, NS3 helicase inh 24.4, EBV gp42 block -8.3 and core dimer inh 12.7.
CCCCCCCCCCCCN1C/C(=C\C(=O)OCC)c2ccccc2S1(=O)=O was read as GPR7 antag 9.8, EBNA-1 inhibitor 6.3, ZTA counter 9.2, NS3 helicase inh 79.5*, core dimer inh -3.5, NS3 hel confirm 9.9 and DNA FID counter -21.9.
Cn1cccc1Cc1nnc(SCC(=O)NCc2ccco2)n1-c1ccc(F)cc1 was read as GPR7 antag -5.9, EBNA-1 inhibitor -6.8, ZTA counter 4.8, NS3 helicase inh 39.0*, EBV gp42 block -3.6, core dimer inh -2.8, NS3 hel confirm -15.5 and DNA FID counter -45.6.
O=C1OC(/C=C/c2ccccc2)=NC/1=C/C=C/c1ccccc1 was read as GPR7 antag -0.1, EBNA-1 inhibitor 3.9, ZTA counter -0.5, NS3 helicase inh 17.2, EBV gp42 block -22.6 and core dimer inh 19.1.
For N#Cc1c(NC(=O)c2ccccc2Cl)n(Cc2ccccc2)c2nc3ccccc3nc12 the results were GPR7 antag 12.3, EBNA-1 inhibitor 9.1, ZTA counter 13.5, NS3 helicase inh 41.1*, EBV gp42 block -9.9, core dimer inh 20.2, NS3 hel confirm 37.5* and DNA FID counter 17.9.
`Cc1cc(C)c(-c2c(O)c3cccc4c3n(c2=O)CCC4)c(C)c1` gave GPR7 antag -18.1, EBNA-1 inhibitor -6.3, ZTA counter -13.4, NS3 helicase inh 40.4*, EBV gp42 block -5.3, core dimer inh -4.0, NS3 hel confirm -15.5 and DNA FID counter -3.0.
Screening O=C(NCc1n[nH]c(=S)n1-c1ccc(Br)cc1)c1ccc(S(=O)(=O)N2CCCCC2)cc1 returned GPR7 antag -6.0, EBNA-1 inhibitor -5.8, ZTA counter 9.5, NS3 helicase inh -8.3 and core dimer inh 5.5.
Screening O=C(N/N=C/c1sc(=O)[nH]c1-[n+]1ccccc1)c1ccccc1[O-] returned GPR7 antag 13.8, EBNA-1 inhibitor -8.4, ZTA counter 12.4, NS3 helicase inh 7.5, EBV gp42 block 40.7 and core dimer inh -1.4.
Screening CC(C)c1ccc[n+](-c2nc([O-])sc2C=O)c1 returned GPR7 antag 9.3, EBNA-1 inhibitor 5.3, ZTA counter -11.6, NS3 helicase inh -11.8, EBV gp42 block -6.8 and core dimer inh -1.9.
Screening CCCc1cc(=O)oc2cc(OCC(=O)NC(Cc3c[nH]c4ccc(O)cc34)C(=O)O)c(Cl)cc12 (centres undefined) returned GPR7 antag -4.8, EBNA-1 inhibitor -11.5, ZTA counter 5.8, NS3 helicase inh 52.7*, core dimer inh -6.5, NS3 hel confirm -18.7 and DNA FID counter -12.0.
`O=C(CSc1nc2ccccc2n1Cc1ccccc1Cl)N/N=C/c1ccccc1C(=O)O` gave GPR7 antag -26.3, EBNA-1 inhibitor 2.5, ZTA counter 10.6, NS3 helicase inh 39.5*, EBV gp42 block 1.5, core dimer inh 19.2, NS3 hel confirm 49.8* and DNA FID counter -14.6.
For Cc1cc2c(cc1C)CN(c1ccccc1)C2 the results were GPR7 antag -8.5, EBNA-1 inhibitor -0.9, ZTA counter 10.3, NS3 helicase inh 1.4, EBV gp42 block -22.4 and core dimer inh 27.6.
